Compounds with a hit are over-represented: about 2.2% of the library has one in this group of screens.
S100A4 inh HTS: blocks human S100A4 binding to myosin IIA peptide; P26447; S100A4/TAMRA-MyoIIA peptide fluorescence polarization; inhibition, % at 10.7 µM; 360,000 tested, 0.14% active; AID 652163;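 active = mean inhibition of at least 70% across replicates, with every replicate also reaching that level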
Target sequence (P26447 whole entry, looked up): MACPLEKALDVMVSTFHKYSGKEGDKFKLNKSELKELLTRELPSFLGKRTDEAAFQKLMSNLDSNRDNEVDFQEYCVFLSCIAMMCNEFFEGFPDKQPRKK
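Material: S100A4 monomer protein / Buffer or medium: 50 mM HEPES pH 7.2, 10 mM CaCl2, 100 mM KCl / Times: 5 min incubation before reading / Benchmarks: neutral control DMSO, positive control TFP / Reagent: labelled myosin peptide probe, 5 nM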
FGF22 binding: FGF22 (human) thermal shift binding; Q9HCT0; recombinant FGF22 thermal shift, SYPRO orange fluorescence; percent of sucrose octasulfate shift, DMSO zero; activity (Tm shift, normalised), % at 9.99 µM; 340,000 tested, 1.5% active;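 active = mean Tm shift, scaled 0 neutral to 100 positive control, at about 1.3% or above, every replicate too, limit read from the data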
Target sequence (Q9HCT0 whole entry, looked up): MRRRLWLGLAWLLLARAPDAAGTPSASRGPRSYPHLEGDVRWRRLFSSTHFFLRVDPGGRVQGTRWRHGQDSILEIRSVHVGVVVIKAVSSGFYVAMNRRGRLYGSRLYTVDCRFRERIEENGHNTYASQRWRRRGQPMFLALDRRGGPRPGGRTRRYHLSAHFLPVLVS
F508del corr: correctors of CFTR F508del function in bronchial epithelial cells. CFBE cells, YFP halide quenching; stimulated with forskolin plus potentiator P3; % fluorescence drop versus neutral controls. 350,000 tested, 0.36% active. activity (quench increase), % at 7.58 µM;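 active = mean added fluorescence quench of at least 8% versus neutral control, with both replicates also reaching 8%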;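 also: cells transiently co-express mutant CFTR-F508del with the halide-sensitive YFP; corrector assay measuring rescue of mutant channel to the surface after 24 h compound exposure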
dFosB act-1: activators of mouse delta FosB homodimer. 340,000 tested, 0.99% active. activation, % at 25 µM. AID 493131. purified delta FosB, TAMRA-CDK5 oligo fluorescence polarization; percent of positive-control signal above neutral wells. P13346;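 active = mean activation above about 17%, with every replicate also reaching it, limit read from the data, passing the limit was not always enough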
dFosB act-2: activators of mouse delta FosB homodimer DNA binding; 2,400 tested, under 10 active; AID 588690; activation, % at 24.9 µM; purified delta FosB, TAMRA-CDK5 oligo fluorescence polarization; normalised: neutral wells 0, positive control 100; shares compounds with dFosB act-1;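 active = highest replicate activation at or above 34% and every replicate reaching that threshold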;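 also: higher polarization means more probe DNA bound by delta FosB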
* marks the source's active call; other numbers are inactive results; u = inconclusive; x = not tested or not shown.

SMILES | S100A4 inh HTS | FGF22 binding | F508del corr | dFosB act-1 | dFosB act-2
Cc1nn(-c2cccc(Cl)c2)c(Cl)c1/C=N/NC(=O)c1cccnc1 | -13.0 | 42.7 | 0.9 | 22.5* | -0.3
CN1CCN(c2ccc(-c3cccc(NC(=O)COc4ccc(Cl)cc4Cl)c3)nn2)CC1 | -1.0 | -0.3 | -3.2 | 28.4* | 0.8
COc1ccc(CCn2c(=N)c(C(=O)NCCN3CCOCC3)cc3c(=O)n4cccc(C)c4nc32)cc1OC | -0.6 | 0.0 | 0.5 | 21.8* | -0.5
Cc1cc(C)c2oc(C(=O)Nc3ccc(S(=O)(=O)N4CCC(C)CC4)cc3)cc(=O)c2c1 | -31.3 | 0.0 | x | 23.4* | 1.1
C[C@@H]1CN([C@@H](C)CO)C(=O)c2c(c3ccccc3n2C)-c2ccccc2CO[C@H]1CN(C)C(=O)CCC(F)(F)F | 4.5 | -0.2 | 1.3 | x | x
Cc1nn(CC(=O)O)c(C)c1Cl | x | x | x | 0.5 | x
Cc1cccc(NC(=O)C(C)Sc2nc3ccccc3c(=O)n2CCCN2CCOCC2)c1 (configuration not stated) | 6.1 | 0.0 | 5.3 | -11.7 | x
Cc1ccc(C(=O)Nc2c(N)nc(SCC(=O)Nc3cc(C)on3)[nH]c2=O)cc1 | 15.3 | 0.2 | 4.1 | 25.6* | -6.8
CCOc1ccc(-n2nnc3c(=O)n(CC(=O)N4CCCc5ccccc54)cnc32)cc1 | 5.8 | 0.0 | 3.8 | -25.5 | x
CC(=O)Nc1ccc(-n2nnnc2SCC(=O)Nc2cccc(NC(=O)c3ccco3)c2)cc1 | -2.7 | 0.1 | -2.5 | 33.0* | 8.2
O=C(N/N=C/c1ccc(-c2cccc([N+](=O)[O-])c2)o1)c1ccccc1O | 10.4 | 0.1 | -0.7 | 21.8* | -1.2
O=C(OCC(O)C(O)C(O)C(SCc1ccccc1)SCc1ccccc1)c1ccccc1 (configuration not stated) | -2.5 | -0.2 | -0.3 | 22.8* | 5.1
COc1ccc(-n2nnc3c(=O)n(CC(=O)N4CCCc5ccccc54)cnc32)cc1 | 0.8 | -0.2 | -0.8 | 34.8* | 2.6
CCCCN1C(=O)C(CC(=O)NCc2ccco2)CC(C(=O)N(C)C)=C1C (configuration not stated) | -1.6 | 0.1 | 0.5 | x | x
CC(=O)c1ccc(NC(=O)CSc2nc3nn(-c4ccccc4)c(=O)c-3c3n2CCCCC3)cc1 | 3.9 | 0.1 | 1.9 | 0.4 | x
Cc1cc(NC(=O)CN2CCc3ccccc3C2)nc2c1c(=O)oc1ccccc12 | -9.3 | -0.1 | 2.3 | 30.7* | 0.5
O=C(CCC(=O)c1ccc(Oc2ccccc2)cc1)Nc1cccc(Cl)c1 | 3.9 | 0.1 | -2.4 | 26.2* | -0.2
COc1ccc(CC(=O)Nc2ccc(NC(=O)c3ccccc3F)cc2)cc1 | -6.7 | 0.4 | -1.3 | 20.2* | -1.0
CCN(CC)CCN(C(=O)CCS(=O)(=O)c1ccccc1)c1nc2cc(OC)c(OC)cc2s1 | -5.1 | -0.1 | -2.5 | -4.6 | x
Cc1ccccc1NC(=O)CSc1nnc(NC(=O)c2ccco2)s1 | -9.2 | -0.2 | -0.9 | 38.6* | -0.1
O=C(N/N=C/c1ccc(OC(=O)c2cccs2)cc1)c1ccc(F)cc1 | x | x | x | 33.2* | -0.7
O=C(CN1C(=O)S/C(=C\c2ccccn2)C1=O)Nc1ccc(F)cc1 | 2.5 | 0.0 | 4.8 | 48.2* | 0.8
Cc1cc2c(cc1C)C(c1cc(Br)ccc1F)CC(=O)N2 (configuration not stated) | 1.7 | 0.5 | x | 21.7* | 2.5
Cc1ccc2c(C)nc(N/C(N)=N/S(=O)(=O)c3ccccc3)nc2c1 | 0.0 | -0.3 | -0.2 | 25.3* | -5.3
COc1ccc(NC(=O)Nc2ccc3c(c2)C(=O)N([C@@H](C)CO)C[C@@H](C)[C@@H](CN(C)C(=O)NC2CCCCC2)OCCCC[C@@H](C)O3)cc1 | 13.4 | -0.2 | 2.1 | x | x
COc1ccccc1S(=O)(=O)N[C@@H]1C=C[C@H](CC(=O)N2CCCCC2)O[C@@H]1CO | -1.4 | -0.1 | 0.3 | x | x
c1ccc(Nc2nc(NCc3ccco3)c3ccccc3n2)cc1 | 0.6 | -0.1 | -2.6 | u | x
